# MrgX1 PAM: human MrgX1 positive allosteric modulation, primary screen. B-score at 10 µM. MrgX1-HEK293, Fluo-4 calcium flux, FDSS; stronger effect = higher value. 0.63% of 310,000 active;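 active means plate-corrected calcium response at least 3 library SD above typical, normal starting fluorescence, not activating the receptor alone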;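 further: compound read alongside a low EC10 to EC30 dose of BAM8-22 agonist; peak minus trough fluorescence over baseline measured at the second addition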
# Target sequence (Q96LB2 whole entry, looked up): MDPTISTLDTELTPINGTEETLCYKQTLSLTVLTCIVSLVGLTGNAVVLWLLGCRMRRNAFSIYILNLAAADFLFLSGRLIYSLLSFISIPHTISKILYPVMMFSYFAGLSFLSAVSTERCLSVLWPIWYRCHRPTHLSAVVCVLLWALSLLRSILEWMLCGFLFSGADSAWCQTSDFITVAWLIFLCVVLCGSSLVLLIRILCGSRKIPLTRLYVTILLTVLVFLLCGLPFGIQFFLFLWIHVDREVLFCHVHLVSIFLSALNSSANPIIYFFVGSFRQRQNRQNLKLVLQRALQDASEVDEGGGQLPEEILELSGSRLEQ
# MrgX1 antagonist: antagonists of human MrgX1 receptor | MRGX1-HEK293 calcium flux, Fluo-4, BAM8-22 antagonism; stronger effect = lower value | 1.3% of 310,000 active | Q96LB2 | B-score at 10 µM;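 active means calcium-response B-score plate-corrected more than 3 library SD below zero, starting fluorescence within 5 deviations, no agonist response on first addition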;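 further: peak minus trough fluorescence over baseline after final BAM8-22 challenge near maximal dose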
# RGS4 act: potentiators or activators of RGS4. HEK293 M3R/inducible RGS4, carbachol calcium flux Fluo4; stronger effect = lower value. B-score at 10 µM. 0.92% of 310,000 active. AID 463111;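 active means B-score of the integrated calcium signal more than 4 SD below the library mean, with starting fluorescence not abnormally high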;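 further: negative B-score means reduced calcium response which marks RGS4 activation or potentiation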
#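 Assay system: HEK293 FlpIn-TREx cells, stable M3R, doxycycline-inducible RGS4 / Probe or stimulus: carbachol, ECmax concentration / Times: overnight RGS4 induction, 30 min dye load 37 °C, 20 min compound RT / Signal: kinetic calcium fluorescence imaging with Fluo4-AM dye, 2 µM / Measure: Agonist-evoked peak-minus-minimum fluorescence over baseline, integrated ratio, B score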
# RGS4 block: inhibitors of human RGS4; P49798; HEK293 M3R/RGS4 inducible, Fluo-4 calcium flux; stronger effect = higher value; triggered by carbachol at its EC20; B-score at 10 µM; 0.45% of 310,000 active; AID 463165;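 active means B-score, a plate-corrected calcium signal, over three deviations above library mean, with baseline fluorescence within five deviations of library mean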;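 further: RGS4 expression induced by doxycycline in cells with stable M3 receptor; B-score is computed from the integrated fluorescence ratio over baseline after carbachol; higher B-score means a larger calcium signal and so more RGS4 inhibition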
# Target sequence (P49798 whole entry, looked up): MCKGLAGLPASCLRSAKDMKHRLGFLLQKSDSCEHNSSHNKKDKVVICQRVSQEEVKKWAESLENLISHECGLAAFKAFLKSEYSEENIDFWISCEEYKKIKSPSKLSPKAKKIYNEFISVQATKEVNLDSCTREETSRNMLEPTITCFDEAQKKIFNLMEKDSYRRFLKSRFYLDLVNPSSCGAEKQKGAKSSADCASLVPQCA
# MrgX1 agonist: human MrgX1 receptor agonism, primary screen. MrgX1-HEK293 cells, Fluo-4 calcium fluorescence, agonist mode; stronger effect = higher value. B-score at 10 µM. Q96LB2. 0.44% of 310,000 active. AID 588627;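 active means calcium response B-score plate-corrected fluorescence ratio at least 3 library SD, with starting fluorescence B-score inside 5 SD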
#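 Test system: HEK293 cells stably expressing human MrgX1 receptor; Input: fifteen thousand cells per well; Dosing: compound delivered in addition one of three; Schedule: overnight seeding, then 1 h dark dye loading; Technique: Fluo-4 NW calcium fluorescence; Measure: B-scored fluorescence response ratio; Controls: positive and negative controls per plate.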
# The depositor's hits bear a star; i = inactive; . = not tested or not shown. This is a sample that favours compounds with a hit; in the whole collection about 3.5% have one here.
SMILES,MrgX1 PAM,MrgX1 antagonist,RGS4 act,RGS4 block,MrgX1 agonist
Cc1ccc(Nc2cc(C)c3c(O)cccc3n2)cc1C,i,i,i,i,i
C#CCOCCOCCOCCNc1nc(N2CCN(C(=O)CCCCCCCCCCNC(=O)Cn3cc(CCCCCN)nn3)CC2)nc(N2CCN(C(=O)CCCCCCCCCCNC(=O)[C@H]([C@@H](C)CC)n3cc(CCCCCN)nn3)CC2)n1,i,i,.,.,51*
COc1ccc(CNC(=O)C2CCCN(S(=O)(=O)c3ccc(-n4cnnn4)cc3)C2)cc1 (configuration not stated),i,i,i,i,i
COc1ccc(N=C2S/C(=C\c3ccc(Cl)c([N+](=O)[O-])c3)C(=O)N2CCN(C)C)cc1,i,i,i,13*,i
O=C1NC(c2ccco2)Nc2sc3c(c21)CCN(Cc1ccccc1)C3 (configuration not stated),i,i,.,.,30*
O=[N+]([O-])c1cc([N+](=O)[O-])c(Oc2ccccc2F)cc1NN1CCCCC1,i,i,-7*,i,i
COc1ccc2c(COC(=O)c3cccc(S(=O)(=O)NCC(C)C)c3)cc(=O)oc2c1,i,i,-7.2*,i,i
CCCn1c(=O)c(C(=O)NCCc2ccc(OC)cc2)c(O)c2ccccc21,7*,i,i,i,i
Fc1ccccc1CNc1nc(-c2cccnc2)nc2ccccc12,i,i,-9.1*,i,38*
CCOc1ccccc1Oc1cn[nH]c1-c1ccc(O)cc1O,i,i,i,i,i
O=C1NN(c2cccc(Br)c2)C(=O)/C1=C/c1cccs1,i,i,i,i,30*
CCC(=O)Nc1cccc(C2=NOC3(C2)C[C@@H](C(N)=O)N(C(=O)c2ccccc2C(=O)c2ccccc2)C3)c1 (some centres not stated),i,-8*,i,i,i
CCOC(=O)C1=NN(c2ccc(Cl)cc2)C(c2ccccc2)CC1=O (configuration not stated),i,-7.8*,i,i,i
Cc1ccc(N(C(=O)Cn2nnc3ccccc32)C(C(=O)NCc2ccco2)c2ccc(C)o2)cc1 (configuration not stated),.,.,i,i,.
CC(=O)Nc1ccc(S(=O)(=O)Nc2nc3ccccc3nc2Nc2cccc(O)c2)cc1,i,i,i,i,i
CN1/C(=C\C=Nc2ccc3ccccc3c2)C(C)(C)c2ccccc21,i,i,.,.,83*
O=S(=O)(Nc1ccc(N2CCCCC2)cc1)c1cccs1,i,i,i,i,i
N/C(Cc1ccc(Cl)cc1Cl)=N\OC(=O)c1cccs1,i,-7.9*,i,i,i
CCn1nnnc1SCC(=O)c1cccc(OC)c1,i,i,i,i,i
CCCCOC(=O)c1ccc(NC(=O)C(=O)CC(=O)c2ccc(OC)cc2)cc1,i,i,i,i,i
C=CCn1c(C)cc(C(=O)CSc2nc3ccccc3c(=O)[nH]2)c1C,i,i,.,.,i
COC(=O)c1ccc(NC(CC(C)C)C(=O)OC)c([N+](=O)[O-])c1 (configuration not stated),i,i,i,i,i
O=C(/C=C/c1ccccc1)Nc1ccc2c(c1)OCCO2,i,-4.6*,i,i,i
CCOC(=O)Nc1ccc2c(CN3CCN(S(=O)(=O)c4ccccc4)CC3)cc(=O)oc2c1,i,i,i,i,i
COc1ccc(OC)c(NC(=O)c2cc(-c3cc(C)c(C)cc3O)n[nH]2)c1,i,i,i,i,i
SMILES,MrgX1 PAM,MrgX1 antagonist,RGS4 act,RGS4 block,MrgX1 agonist
O=C(CCN1C(=O)/C(=C/c2ccccc2Cl)SC1=S)NC1CCCC1,i,i,i,i,i
CC(=O)N(c1ccccc1)c1nc(/C=C/C(=O)Nc2c(C)cc(C)cc2C)cs1,i,i,i,i,i
COc1ccc(/C=N/NC(=O)CCC(=O)Nc2ccccc2)cc1OC,i,i,i,i,i
Oc1cccc(C(Nc2nccs2)c2ccc3cccnc3c2O)c1 (configuration not stated),i,i,-7*,i,i
O=C(NCc1ccccc1)c1sc(=S)n2c1[nH]c(=O)c1ccccc12,i,i,i,i,51*
Cn1c(-c2c(N)n(CCc3ccccc3)c3nc4ccccc4nc23)nc2ccccc21,i,i,i,i,29*
Cc1cccc(C(=O)O/N=C2/CC3CCC2(C)C3(C)C)c1 (configuration not stated),8.2*,i,i,i,i
NC(=O)CN1C(=O)C(O)(CC(=O)/C=C\c2ccc3c(c2)OCO3)c2ccccc21 (configuration not stated),i,i,i,i,i
C#CCOCCOCCOCCNc1nc(N2CCN(C(=O)CCCCCCCCCCNC(=O)[C@H]([C@@H](C)CC)n3cc(CCCCCN)nn3)CC2)nc(N2CCN(C(=O)CCCCCCCCCCNC(=O)[C@H](CO)n3cc(CCCCCN)nn3)CC2)n1,i,i,.,.,108*
O=C(COC(=O)c1ccco1)NCc1ccc(F)cc1,i,i,i,i,i
CC12CCC(C(=O)O)(c3nc4cc([N+](=O)[O-])ccc4nc31)C2(C)C (configuration not stated),i,i,i,i,i
COCc1cc(C)nc(SCc2ccc(Cl)cc2)c1C#N,i,i,-7.6*,i,i
N=C1/C(=C\c2ccc(SCc3ccccc3)o2)C(=O)N=C2SC(CC(=O)N3CCOCC3)=NN12,i,i,i,i,i
O=C(NCc1cccc(Cl)c1)c1ccc(N2CC3CC(C2)c2cccc(=O)n2C3)c(NC(=O)c2cccnc2)c1 (configuration not stated),i,i,i,i,i
CC1CN(CC(=O)Nc2ccc([N+](=O)[O-])cc2Br)CC(C)O1 (configuration not stated),i,i,i,i,i
Cc1ccc(CNC(=O)COc2ccc(S(=O)(=O)N3CCCC3)cc2)cc1,i,i,i,i,i
CCOC(=O)C(=Cc1ccc(F)cc1)C(=O)OCC,7.5*,i,i,i,i
CCCCOc1ccc2c(c1)/C(=C(\C(Cl)=C(Cl)Cl)[N+](=O)[O-])N2,i,i,i,i,34*
COc1ccc(-c2nc(-c3cccs3)c(-c3cccs3)[nH]2)cc1OC,i,i,-8*,i,i
Cc1ccc(-n2c(SC3CCOC3=O)nc3ccccc3c2=O)cc1 (configuration not stated),i,i,i,i,i
O=C(N/N=C/c1ccco1)c1cccc(S(=O)(=O)Nc2ccccc2Cl)c1,i,i,i,i,i
CCOC(=O)C1CCN(c2c(NCCN(CC)c3ccccc3)c(=O)c2=O)CC1,10*,i,i,i,i
